The text below walks through data of the EternaBench riboswitch data.

The data set relates to MS2 coat protein. As to the kind of experiment: apparent Kd, MS2 coat protein; higher = weaker binding; RNA-MaP array; FMN 200 µM where present. An outline of the steps: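 Designs were transcribed by stalled E. coli RNA polymerase on Illumina sequencing-chip clusters. They were titrated with SNAP-549-labelled MS2 coat protein from 0.7 or 1.5 nM, doubling to 3 µM, in 100 mM Tris-HCl pH 7.5, 80 mM KCl, 4 mM MgCl2, BSA, DTT, yeast tRNA and Tween-20, without and then with constant ligand. The apparent Kd is the median of filtered per-cluster fits after normalisation of green signal to red-channel RNA signal and control-cluster median Fmax.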

[1] abbreviates: designed as: OFF switch for flavin mononucleotide, no ligand.
Where [2] appears, read: ligand present: flavin mononucleotide, designed as: OFF switch for flavin mononucleotide.
[3] abbreviates: designed as: ON switch for flavin mononucleotide, no ligand.
[4] abbreviates: ligand present: flavin mononucleotide, designed as: ON switch for flavin mononucleotide.

On to “AGAAGUAUGCAGGAUAUGGGAACCUAUUGACAUUCAGAAGGGCAUACAUGAGGAUCACCCAUGUGGCCUCCCAG”, for which the “apparent Kd” value by setting is: under setting [1], 19.3 nM; under setting [2], 35.1 nM.
The like results for “AGGAGGUCAGGAUAUGCAUGGCGGGACUUGCGUCGUGGCGUGCAGAAGGGACAUGAGGAUCACCCAUGUGGAGC” were, in that order, 66.4 nM and 106 nM.
Turning to “AAAAAACAUGAGGAUCACCCAUGUAAAAAAAUCGCAGGAUAUAAGGUCGCGAAAGCGACCUUAGAAGGGCGAUCCU”, the “apparent Kd” value was 267 nM under setting [3] and 78.1 nM under setting [4].
Regarding “AAGAAGAUAGGAUAUACGAGGAGAGGAGAGAAGAGGUGAGGACAUGAGGAUCACCCAUGUAGAAGGAUCAGGAA”, the “apparent Kd” value under setting [1] is 46.6 nM and the “apparent Kd” value under setting [2] was 35.6 nM.
For “AUUAUGACCGAGUUAUAGUUCCAAACAUGAGGAUCACCCAUGUAGGAUAUCAGCACGAUAAGUGCUGAGAAGGACAUCUCGGUC”, the “apparent Kd” value is, setting by setting: under setting [1], 14.9 nM; under setting [2], 16.1 nM.
Consider “GUAGAUAGAUAGAAGGUAUGGUAUUAGAUUAAAUAAGGAUAUAUGAACAUGAGGAUCACCCAUGUAUUAUGGGAUAGAUAGACU”, for which the “apparent Kd” value runs as follows: under setting [3], 228 nM; under setting [4], 153 nM.
Turning to “UGUAUGGACAGAGGAUAUACGUGCUAGAGAUACUAGCAAAUAAUCCUUACAUGAGGAUCACCCAUGUAGAAGGCUGUCCAUACU”, the “apparent Kd” value came out at 20.1 nM under setting [1] and 46.5 nM under setting [2].
The like results for “GUCGUGUAAGGAUAUGCAUCGAGGUAGCGAAUGUUGCAGGUGUAGAAGGUACAUGAGGAUCACCCAUGUAAUGU” were, in that order, 22.2 nM and 30.1 nM.
“AGUAACAGAGGAUAUACUAUUUUAUGUGUUUAUUGUUUUGAACAUGAGGAUCACCCAUGUAGAAGGCUGAAUAA”: the “apparent Kd” value is 24.4 nM under setting [1] and 28 nM under setting [2].
As to “GCUGCUAUCACAGGAUAUUACAUGGGAAAGAGUACAUGAGGAUCACCCAUGUAAAAGAUCAUAAAUAAGAAGGGUGAUAGCAGC”, the “apparent Kd” value runs as follows: under setting [3], 150 nM; under setting [4], 256 nM.
As for “GGAUUUCCUGAGGAUAUUGUAUCACCUGAUUGAUAAGAAGGCAGAACAUGAGGAUCACCCAUGUGGGUACUCGG”, the “apparent Kd” value came to 134 nM under setting [1] and 135 nM under setting [2].
As for “AAAAUGUAAGGAUAUGCUGCUCGUCACUUGCGUGAUGAGUAGCAGAAGGUACAUGAGGAUCACCCAUGUAAAGA”, the “apparent Kd” value under setting [1] was 32.7 nM and the “apparent Kd” value under setting [2] was 45.8 nM.
“UCUCGACAUGAGGAUCACCCAUGUCAGGAUAUUGUGUUUUGGGUUUUUUACCUUUUGGCAAGAAGGGAUGUGUG”: the “apparent Kd” value under setting [1] came to 23 nM and the “apparent Kd” value under setting [2] was 22.1 nM.
Regarding “ACAUGAGGAUCACCCAUGUAUACAUAGGAUAUUGGUGAUCAGGGAUGUUUUACAGGAUAUGUCUGCGAGAAGGAUGCAAGAUGU”, the “apparent Kd” value runs as follows: under setting [3], 398 nM; under setting [4], 69 nM.
Regarding “AAGUAUAGAGGAUAUAGUGAGUACUACAUGAGGAUCACCCAUGUUCUUCGUUACGUAUUUCUAGAAGGCUGAUAAA”, the “apparent Kd” value was 105 nM under setting [1] and 248 nM under setting [2].
As to “GGUGCGUCUGUGAGGAUAUGCUGGUCCUUGGAUCAGCAGAAGGCACAUGAGGAUCACCCAUGUGGUGUCGUACC”, the “apparent Kd” value turned out to be 233 nM under setting [1] and 129 nM under setting [2].
Take “CGUGCGUAUGUGAGGAUAUGCUGGUCCUUGGAUCGGCAGAAGGUACAUGAGGAUCACCCAUGUGGUGUCGUUCU”: the “apparent Kd” value under setting [1] was 252 nM and the “apparent Kd” value under setting [2] came to 292 nM.
With “CAGCGCUGUCGAGAGGAUAUGCGGUGAUGGACAUGAGGAUCACCCAUGUUAGCGAUAGCAUUACGGUAGAAGGCUCUACAGCUGC”, the “apparent Kd” value runs as follows: under setting [3], 239 nM; under setting [4], 14.2 nM.
Regarding “GUGGUCAGACAUGAGGAUCACCCAUGUGGAAUAAAUAAGGAGAAGGAUAUCGAAUAUAGGAUAUACGAGAAGGUCUGGUUGGUG”, the “apparent Kd” value under setting [3] is 77.3 nM and the “apparent Kd” value under setting [4] came out at 83.1 nM.
Turning to “GCGGCUAAUGCAGGAUAUCGGCGCGUGUAGCGCCGAGAAGGGCACAUGAGGAUCACCCAUGUGAUCAAUCAAUGUUAAUGCCGC”, the “apparent Kd” value under setting [1] worked out at 8.68 nM and the “apparent Kd” value under setting [2] was 45.6 nM.
As to “CAGGAUAGAGGAUAUACAUAGAUACAGAUUCGUGUAAUCCUACAUGAGGAUCACCCAUGUAGAAGGCUAUCCUG”, the “apparent Kd” value under setting [1] was determined as 14.8 nM and the “apparent Kd” value under setting [2] was determined as 28.5 nM.
Regarding “UUGAUAAAUUAGAAGGCGUGAUAAAAUACAAUAAACAUGAGGAUCACCCAUGUGUACCCAUGUUAUGAGGAUAUAGACAUUUAU”, the “apparent Kd” value is, setting by setting: under setting [3], 365 nM; under setting [4], 245 nM.
“UUCGGCAGUGCAGGAUAUCUAGAGAAACACCUAAGAGAAGGGCAAACAUGAGGAUCACCCAUGUUUGGCGUGAGGUGAAGUUAG”: the “apparent Kd” value is, setting by setting: under setting [1], 5.99 nM; under setting [2], 6.02 nM.
As for “UAGUAUAAGGGCAUUAAACAUGAGGAUCACCCAUGUACGAUAGAGGAUAUGCAUUUCAGUUGAGAGUAGAAGGUUAGAGAAUUG”, the “apparent Kd” value was determined as 37.2 nM under setting [1] and 43.4 nM under setting [2].

As usually defined, the apparent Kd is a dissociation constant that holds for the conditions of the assay.
